# ARNT TACC3 PPI: disrupts binding between human ARNT and TACC3; 0.66% of 390,000 active; Q9Y6A5; inhibition, % at 9.99 µM; AlphaScreen His-ARNT PAS-B/GST-TACC3 binding, luminescence; TACC3 fragment carries E629A point mutation;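 active means mean inhibition of replicates at least 50% and at least half of replicates each reaching 50%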;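 further: 0% = complete ARNT plus TACC3 wells and 100% = ARNT alone without TACC3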
# CAL PDZ FP-1: blocks peptide binding to human CAL PDZ domain | Q9HD26 | purified CAL PDZ, TMR-peptide fluorescence polarization, 1 h | inhibition, % at 20 µM | 0.02% of 330,000 active;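 active means highest replicate inhibition of at least 40%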;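 further: plate controls were DMSO neutral control wells for no effect and unlabeled competitor peptide control wells for full effect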
#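 Material: tagged CAL PDZ domain; buffer or medium: 25 mM sodium phosphate pH 7.4, 150 mM NaCl, TCEP, IgG, Thesit; compound dosing: single point, 20 µM; schedule: 1 h incubation at room temperature before polarization reading; measured by: FP readout, S and P plane fluorescence; read-out basis: percent inhibition from loss of millipolarization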
# GRK2 aptamer HTS: inhibitors of human GRK2 displacing RNA aptamer | bead flow cytometry, FAM-aptamer displacement from GRK2 | 0.59% of 330,000 active | inhibition of aptamer binding, % at 10 µM;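 active means inhibition of aptamer binding above 40%, roughly 3 SD of noise, on plates passing a quality check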;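 further: median bead fluorescence of bound FAM aptamer so fluorescent compounds give negative values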
# Target sequence (P25098 whole entry, looked up): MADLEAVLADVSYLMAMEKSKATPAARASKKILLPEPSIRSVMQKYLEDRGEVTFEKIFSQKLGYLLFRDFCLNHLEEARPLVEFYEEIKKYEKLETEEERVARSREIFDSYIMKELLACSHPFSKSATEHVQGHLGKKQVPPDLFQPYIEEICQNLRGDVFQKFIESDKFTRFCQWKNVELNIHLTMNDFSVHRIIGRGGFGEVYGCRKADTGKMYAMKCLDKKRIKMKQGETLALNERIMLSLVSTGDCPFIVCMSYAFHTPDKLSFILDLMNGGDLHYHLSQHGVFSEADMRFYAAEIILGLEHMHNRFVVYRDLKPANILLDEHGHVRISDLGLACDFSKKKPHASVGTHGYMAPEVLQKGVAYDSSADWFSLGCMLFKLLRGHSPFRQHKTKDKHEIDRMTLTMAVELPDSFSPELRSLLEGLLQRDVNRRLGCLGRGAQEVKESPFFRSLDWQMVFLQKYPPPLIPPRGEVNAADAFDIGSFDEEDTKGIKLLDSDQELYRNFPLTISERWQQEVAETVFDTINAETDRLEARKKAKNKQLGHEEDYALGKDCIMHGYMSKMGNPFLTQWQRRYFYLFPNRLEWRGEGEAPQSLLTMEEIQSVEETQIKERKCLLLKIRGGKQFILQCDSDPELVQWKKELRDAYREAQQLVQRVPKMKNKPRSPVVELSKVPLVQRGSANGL
# DDE Tn6 FP inh: inhibitors of Tn6 peptide binding to human fibrin DD(E) | P02675 | Fibrin DD(E) TRITC-Tn6 fluorescence polarization displacement | inhibition, % at 8.3 µM | 0.21% of 370,000 active | AID 720509;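 active means inhibition above a per-campaign cutoff: mean of compounds within control limits plus 3 SD, cut at about 15% in these data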;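 further: 0% = median of all compound wells on the plate and 100% = blocking peptide control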
# Tn7 DDE FP: disrupts Tn7 cyclic peptide binding to fibrin D-Dimer-E complex. 0.13% of 370,000 active. inhibition, % at 8.3 µM. P02675. FP displacement of FITC-Tn7 peptide from fibrin DD(E); 0% = median of compound wells per plate;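 active means inhibition above the mean of compounds falling within the control limits plus 3 SD of them, cut at about 14% in these data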;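 further: 0% = plate median of compound wells and 100% = 10 µM Aha-Tn7 peptide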
#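 Assay system: Fibrin-DD(E) protein isolated from polymerized human fibrin clots; read-out basis: percent inhibition; medium: Tris/NaCl/CaCl2 buffer, pH 7.8; signal: FP measurement; incubation: 10 min plus 3 h, room temperature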
# CAL PDZ FP-2: inhibitors of human CAL PDZ peptide binding; Q9HD26; purified CAL PDZ, TMR-peptide fluorescence polarization, 1 h; inhibition, % at 24.9 µM; 0.92% of 300,000 active; AID 602252;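 active means mean inhibition of at least 30% with at least half of replicates also reaching 30%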;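 further: 0% = DMSO neutral control and 100% = excess unlabeled competitor peptide PRC23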
# GRK2 inh confirm: human GRK2 inhibition confirmation, cherry pick 1; shares compounds with GRK2 aptamer HTS; bead-bound GRK2, FAM-aptamer displacement, flow cytometry; aptamer displacement, % at 10 µM; 4% of 2,000 active; AID 504451;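 active means aptamer displacement above 40%, near three times the noise of non-fluorescent compounds, on plates passing quality checks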;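 further: negative values mostly reflect intrinsic compound fluorescence rather than true enhancement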
# Aptamer quench SP: aptamer fluorescence quenching in GRK2 counter-screen; shares compounds with GRK2 aptamer HTS; Carboxyfluorescein RNA aptamer on beads, flow cytometry quenching; stronger effect = lower value; fluorescence response (% of DMSO), % at 10 µM; 2,000 tested, under 10 active;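 active means compounds that quench the bead-bound fluorescent RNA probe, cutting fluorescence to under half of the solvent control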;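 further: counterscreen run without GRK2 so only probe quenching by compound is measured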
# GRK2 confirm 2: human GRK2 inhibition confirmation, cherry pick 2 | shares compounds with GRK2 aptamer HTS | bead-bound GRK2, FAM-aptamer displacement, flow cytometry | inhibition of aptamer binding, % at 10 µM | 360 tested, under 10 active | AID 504782;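 active means inhibition of aptamer binding above 40%, about triple the noise seen with nonglowing compounds, on plates passing quality control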;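 further: negative values mostly come from compounds that fluoresce themselves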
# FAM quench CP2: aptamer fluorescence quenching in GRK2 counter-screen | shares compounds with GRK2 aptamer HTS | carboxyfluorescein RNA aptamer beads, flow cytometry quenching; stronger effect = lower value | fluorescence response vs DMSO, % at 10 µM | 360 tested, under 10 active | AID 588494;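 active means response vs DMSO under 50%, meaning signal dropped by over half, treated as fluorescence quencher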;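 further: labelled aptamer on streptavidin beads without GRK2 as a quench counter-screen; 100% = bead fluorescence of DMSO wells and lower means quenching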
# Active calls of the source: *; . = no result given. In the library only some 1.8% were active in any assay of this set; here they are far more common.
SMILES,ARNT TACC3 PPI,CAL PDZ FP-1,GRK2 aptamer HTS,DDE Tn6 FP inh,Tn7 DDE FP,CAL PDZ FP-2,GRK2 inh confirm,Aptamer quench SP,others
CC(CCc1ccccn1)C(=O)c1ccccc1 (stereo not drawn),-2,-1,.,0,9,-3,.,.,
O=c1cc(OCc2ccccc2)cc[nH]1,-4,0,43*,1,-4,-4,.,.,GRK2 confirm 2=-30;FAM quench CP2=99
COC(=O)c1ccccc1N1C(=O)[C@@H]2C(c3ccc(F)cc3)=NO[C@@H]2C1=O,1,.,0,-7,-2,-2,.,.,GRK2 confirm 2=0;FAM quench CP2=101
CC(C)c1ccc[n+](-c2nc([O-])sc2C=O)c1,.,.,1,-10,9,.,.,.,
Cc1cc(C(F)(F)F)nc(SCC(=O)NC2CC3CCC2C3)n1 (stereo not drawn),-10,-1,53*,9,3,-2,-2,98,
O=C(Cn1cnc2scc(-c3cccc([N+](=O)[O-])c3)c2c1=O)NCc1ccco1,29,-1,88*,2,-4,8,7,94,
CC(C)CC#Cc1ccc2c(c1)O[C@H](CN(C)Cc1cccnc1)[C@@H](C)CN([C@H](C)CO)S2(=O)=O,5,.,.,.,.,.,.,.,
CCCN(CCC)C(=O)c1ccc2c(=O)n(Cc3ccco3)c(=S)[nH]c2c1,6,-2,0,5,0,.,.,.,
O=C(Nc1cccc(NC(=O)c2ccc(-c3ccc(Br)cc3)o2)c1)c1ccccc1,-7,.,90*,1,2,-10,-1,93,
CCc1cccc(C)c1NC(=O)CC1Oc2ccc(C)cc2NC1=O (stereo not drawn),-6,0,49*,7,3,4,.,.,GRK2 confirm 2=0;FAM quench CP2=101
Cc1c(NC(=O)COC(=O)c2ccccc2Cl)c(=O)n(-c2ccccc2)n1C,22,0,0,-4,-3,3,.,.,
Cc1ccc(S(=O)(=O)CCC(=O)NC2CCCC2)cc1,-1,-2,0,7,4,-1,.,.,GRK2 confirm 2=0;FAM quench CP2=100
CO[C@@H]1CN(C)C(=O)c2cc(NC(C)=O)ccc2OC[C@H](C)N(C(=O)C2CCOCC2)C[C@@H]1C,-4,.,.,.,.,.,.,.,
CCCC(=O)NC1=C(C#N)C2(CCCC2)Cc2ccccc21,-17,-2,58*,-2,-1,-1,0,94,
COc1ccc(/C(O)=C2/C(=O)C(=O)N(CCN(C)C)C2c2ccc(OC)c(OC)c2)c(C)c1 (stereo not drawn),28,-1,71*,-5,4,-3,-3,114,
NS(=O)(=O)c1ccc(CCNC(=O)Cc2ccccc2[N+](=O)[O-])cc1,0,0,.,-1,-4,-2,.,.,
COc1ccc(OC(=O)c2cnn(-c3ccccc3)c2C)cc1,-3,-2,44*,5,-6,0,1,99,
CCOC(=O)C(C(=O)OCC)c1cc(Br)c2noc3c2c1C(=O)c1ccccc1-3,-5,3,51*,5,10,-4,11,102,
Cc1ccc(-n2c(SCC(=O)Nc3ccc4c(c3)OCCO4)nnc2-c2cnccn2)cc1,.,.,.,1,-3,.,.,.,
Cc1cccc(NC(=O)CSc2c3c(nc4ccccc24)CCC3)n1,.,-3,0,-2,0,-3,.,.,GRK2 confirm 2=18;FAM quench CP2=98
CCOC(=O)C1CCN(Cc2ccccc2C(F)(F)F)CC1,-31,-1,0,3,11,.,.,.,
Cc1ccc2oc(=O)c3cnn(CC(=O)NCCc4ccsc4)c3c2c1,-2,-1,61*,3,-7,.,5,102,
O=C(O)c1ccc(/C=C2\SC(=S)N(NC(=O)c3ccccc3[N+](=O)[O-])C2=O)cc1,33,-1,47*,2,7,-2,1,101,
Cc1ccc(NC(=O)CCS(=O)(=O)c2ccc(Br)cc2)nc1,-3,2,0,1,4,-1,1,96,
Cc1ccccc1S(=O)(=O)NCC[C@@H]1CC[C@H](NC(=O)C2CCC2)[C@H](CO)O1,-30,.,.,.,.,.,.,.,
SMILES,ARNT TACC3 PPI,CAL PDZ FP-1,GRK2 aptamer HTS,DDE Tn6 FP inh,Tn7 DDE FP,CAL PDZ FP-2,GRK2 inh confirm,Aptamer quench SP,others
CCOc1ccc(-n2nc3ccc(N)cc3n2)cc1,-5,0,2,0,0,0,.,.,
CN1c2ccc(Br)cc2[C@@H]2[C@@H](CCN2S(=O)(=O)c2cccc(F)c2)[C@@H]1CO,-2,.,.,.,.,.,.,.,
O=C1C(SCCO)=C(SCCO)C(=O)c2ccccc21,25,11,3,2,2,-7,.,.,
C/C(=N\NC(=O)c1ccc(OC2OCCOC2Oc2ccc(C(=O)N/N=C(\C)c3ccncc3)cc2)cc1)c1ccncc1 (stereo not drawn),0,-1,50*,3,-7,7,37,99,
O=C(N/N=C/c1cc(Br)cc(Br)c1O)c1ccncc1,.,.,1,-2,-4,.,.,.,
Cc1cc(N)nc(SCC(=O)N2C(C)CCCC2C)n1 (stereo not drawn),-8,-2,50*,-3,3,-6,2,99,
CC1Sc2ccc(S(=O)(=O)CCC(=O)NCc3ccccc3)cc2NC1=O (stereo not drawn),-4,0,35,-3,3,6,.,.,GRK2 confirm 2=-12;FAM quench CP2=101
CO[C@@H]1CN(C)C(=O)c2cc(NS(C)(=O)=O)ccc2OC[C@H](C)N(CC2CCOCC2)C[C@@H]1C,-8,.,.,.,.,.,.,.,
CC(C)N(C[C@H]1[C@@H](c2ccccc2)[C@H](CO)N1S(C)(=O)=O)C(=O)CN(C)C,-3,.,.,.,.,.,.,.,
Cc1ccc(-c2ccccc2)n1-c1ccc(C(=O)O)cc1,4,-1,51*,5,3,1,-3,96,GRK2 confirm 2=-7;FAM quench CP2=103
O=C(NCC[C@H]1CC[C@H](NC(=O)C2CCCCC2)[C@@H](CO)O1)c1ccc(F)cc1,7,.,.,.,.,.,.,.,
CSc1ccccc1NC(=O)N1CCCC(C(=O)c2ccc3c(c2)OCO3)C1 (stereo not drawn),1,-1,95*,-4,3,-3,-1,96,
C[C@@H]1CN([C@H](C)CO)C(=O)CCCn2cc(nn2)CO[C@@H]1CN(C)C(=O)Oc1ccccc1,-5,.,.,.,.,.,.,.,
Cc1ccc(S(=O)(=O)Nc2ccc3c(c2)C(=O)N([C@H](C)CO)C[C@@H](C)[C@@H](CN(C)Cc2ccc(C(=O)O)cc2)OCCCC[C@H](C)O3)cc1,-3,.,.,.,.,.,.,.,
